Results reported in ChEMBL document CHEMBL1137737, “Synthesis, antimicrobial and cytotoxic activities of 1,3,4-oxadiazoles, 1,3,4-thiadiazoles and 1,2,4-triazoles” (Eur J Med Chem, 2009).
In brackets after ≈: the same amount, converted by molar mass.

Experiments:
Type in all cases: functional
Fusarium solani [1] = assay: Antifungal activity against Fusarium solani NCIM 1330 after 48 hrs by microdilution susceptibility method; settings: NCIM 1330, 48 h
Summary of the method: (§1)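 This is a microdilution susceptibility test. Organism suspensions are inoculated into wells holding the dilution series, then incubated at 36 °C for 24 h (bacteria) or 48 h (fungi). MIC is the lowest concentration giving no turbidity, i.e. complete inhibition of visible growth.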

Klebsiella pneumoniae [2] = assay: Antibacterial activity against Klebsiella pneumoniae NCIM 2957 at 200 ug/disk after 24 hrs by agar disc-diffusion method; settings: NCIM 2957, 24 h, read-out: DIZ
Summary of the method: (§2)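 Sterile 6 mm filter-paper discs are soaked in compound solution in DMSO and placed on nutrient agar plates already inoculated with each organism. Plates are incubated at 37 °C. The diameter of the growth-inhibition zone is read after 24 h for bacteria and after 48 h for fungi.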

Proteus vulgaris [3] = assay: Antibacterial activity against Proteus vulgaris NCIM 2027 at 200 ug/disk after 24 hrs by agar disc-diffusion method; settings: NCIM 2027, 24 h, read-out: DIZ; summary of the method: as §2
Fusarium solani [4] = assay: Antifungal activity against Fusarium solani NCIM 1330 at 100 ug/disk after 48 hrs by agar disc-diffusion method; settings: NCIM 1330, 48 h, read-out: DIZ; summary of the method: as §2
Curvularia lunata [5] = assay: Antifungal activity against Curvularia lunata NCIM 716 at 200 ug/disk after 48 hrs by agar disc-diffusion method; settings: NCIM 716, 48 h, read-out: DIZ; summary of the method: as §2
Bacillus subtilis [6] = assay: Antibacterial activity against Bacillus subtilis NCIM 2063 at 200 ug/disk after 24 hrs by agar disc-diffusion method; settings: NCIM 2063, 24 h, read-out: DIZ; summary of the method: as §2
Aspergillus niger [7] = assay: Antifungal activity against Aspergillus niger NCIM 596 after 48 hrs by microdilution susceptibility method; settings: NCIM 596, 48 h; summary of the method: as §1
Klebsiella pneumoniae [8] = assay: Antibacterial activity against Klebsiella pneumoniae NCIM 2957 at 100 ug/disk after 24 hrs by agar disc-diffusion method; settings: NCIM 2957, 24 h, read-out: DIZ; summary of the method: as §2
Aspergillus niger [9] = assay: Antifungal activity against Aspergillus niger NCIM 596 at 100 ug/disk after 48 hrs by agar disc-diffusion method; settings: NCIM 596, 48 h, read-out: DIZ; summary of the method: as §2
Staphylococcus aureus [10] = assay: Antibacterial activity against Staphylococcus aureus NCIM 5021 after 24 hrs by microdilution susceptibility method; settings: NCIM 5021, 24 h; summary of the method: as §1
Bacillus subtilis [11] = assay: Antibacterial activity against Bacillus subtilis NCIM 2063 after 24 hrs by microdilution susceptibility method; settings: NCIM 2063, 24 h; summary of the method: as §1
Curvularia lunata [12] = assay: Antifungal activity against Curvularia lunata NCIM 716 after 48 hrs by microdilution susceptibility method; settings: NCIM 716, 48 h; summary of the method: as §1
Fusarium solani [13] = assay: Antifungal activity against Fusarium solani NCIM 1330 at 200 ug/disk after 48 hrs by agar disc-diffusion method; settings: NCIM 1330, 48 h, read-out: DIZ; summary of the method: as §2
Aspergillus niger [14] = assay: Antifungal activity against Aspergillus niger NCIM 596 at 200 ug/disk after 48 hrs by agar disc-diffusion method; settings: NCIM 596, 48 h, read-out: DIZ; summary of the method: as §2
Bacillus subtilis [15] = assay: Antibacterial activity against Bacillus subtilis NCIM 2063 at 100 ug/disk after 24 hrs by agar disc-diffusion method; settings: NCIM 2063, 24 h, read-out: DIZ; summary of the method: as §2
Staphylococcus aureus [16] = assay: Antibacterial activity against Staphylococcus aureus NCIM 5021 at 100 ug/disk after 24 hrs by agar disc-diffusion method; settings: NCIM 5021, 24 h, read-out: DIZ; summary of the method: as §2
Staphylococcus aureus [17] = assay: Antibacterial activity against Staphylococcus aureus NCIM 5021 at 200 ug/disk after 24 hrs by agar disc-diffusion method; settings: NCIM 5021, 24 h, read-out: DIZ; summary of the method: as §2
Curvularia lunata [18] = assay: Antifungal activity against Curvularia lunata NCIM 716 at 100 ug/disk after 48 hrs by agar disc-diffusion method; settings: NCIM 716, 48 h, read-out: DIZ; summary of the method: as §2
Proteus vulgaris [19] = assay: Antibacterial activity against Proteus vulgaris NCIM 2027 at 100 ug/disk after 24 hrs by agar disc-diffusion method; settings: NCIM 2027, 24 h, read-out: DIZ; summary of the method: as §2

| Structure (SMILES) | MIC (Fusarium solani [1]) [µg/mL] | MIC (Aspergillus niger [7]) [µg/mL] | MIC (Staphylococcus aureus [10]) [µg/mL] | MIC (Bacillus subtilis [11]) [µg/mL] | MIC (Curvularia lunata [12]) [µg/mL] | zone of inhibition at 200 µg/disc (Klebsiella pneumoniae [2]) [mm] | zone of inhibition at 200 µg/disc (Proteus vulgaris [3]) [mm] | zone of inhibition at 100 µg/disc (Fusarium solani [4]) [mm] | zone of inhibition at 200 µg/disc (Curvularia lunata [5]) [mm] | zone of inhibition at 200 µg/disc (Bacillus subtilis [6]) [mm] | zone of inhibition at 100 µg/disc (Klebsiella pneumoniae [8]) [mm] | zone of inhibition at 100 µg/disc (Aspergillus niger [9]) [mm] | zone of inhibition at 200 µg/disc (Fusarium solani [13]) [mm] | zone of inhibition at 200 µg/disc (Aspergillus niger [14]) [mm] | zone of inhibition at 100 µg/disc (Bacillus subtilis [15]) [mm] | zone of inhibition at 100 µg/disc (Staphylococcus aureus [16]) [mm] | zone of inhibition at 200 µg/disc (Staphylococcus aureus [17]) [mm] | zone of inhibition at 100 µg/disc (Curvularia lunata [18]) [mm] | zone of inhibition at 100 µg/disc (Proteus vulgaris [19]) [mm] |
| --- | --- | --- | --- | --- | --- | --- | --- | --- | --- | --- | --- | --- | --- | --- | --- | --- | --- | --- | --- |
| O=S(=O)(Cc1ccccc1)Cc1nnc(-c2ccccc2Cl)o1 | 400 (≈ 1150 µM) |  | 400 (≈ 1150 µM) |  | 400 (≈ 1150 µM) | 16 | 17 | 17 | 23 | 18 | 14 | 18 | 19 | 21 | 15 | 17 | 20 | 18 | 15 |
| O=S(=O)(Cc1nnc(-c2ccccc2)o1)c1ccc(Cl)cc1 | 400 (≈ 1190 µM) |  |  |  |  | 16 | 15 | 16 | 17 | 17 | 14 | 16 | 20 | 19 | 15 | 15 | 18 | 15 | 12 |
| Nn1c(CS(=O)(=O)c2ccccc2)nnc1-c1ccccc1Cl | 400 (≈ 1150 µM) |  | 400 (≈ 1150 µM) | 200 (≈ 573 µM) | 200 (≈ 573 µM) | 20 | 18 | 23 | 25 | 22 | 17 | 18 | 25 | 21 | 19 | 17 | 20 | 22 | 16 |
| O=S(=O)(Cc1nnc(-c2ccccc2Cl)o1)c1ccc(Cl)cc1 | 400 (≈ 1080 µM) |  | 400 (≈ 1080 µM) | 400 (≈ 1080 µM) | 400 (≈ 1080 µM) | 17 | 19 | 16 | 19 | 17 | 14 | 15 | 19 | 16 | 16 | 15 | 18 | 17 | 16 |
| O=S(=O)(Cc1nnc(-c2ccccc2)o1)c1ccccc1 |  |  |  |  |  | 18 | 17 | 15 | 19 | 13 | 16 | 14 | 18 | 17 | 11 | 12 | 15 | 15 | 14 |
| CC(=O)N1CCN(c2ccc(OCC3COC(Cn4ccnc4)(c4ccc(Cl)cc4Cl)O3)cc2)CC1 (configuration not stated) [KETOCONAZOLE] | 12.5 (≈ 23.5 µM) | 6.25 (≈ 11.8 µM) |  |  | 6.25 (≈ 11.8 µM) |  |  | 38 | 44 |  |  | 36 | 42 | 39 |  |  |  | 41 |  |
| O=S(=O)(Cc1nnc(-c2ccccc2Cl)o1)c1ccccc1 |  |  |  |  |  | 15 | 17 | 16 | 22 | 17 | 12 | 15 | 20 | 17 | 16 | 14 | 16 | 18 | 14 |
| O=S(=O)(Cc1ccc(Cl)cc1)Cc1nnc(-c2ccccc2)o1 | 400 (≈ 1150 µM) |  | 400 (≈ 1150 µM) |  | 400 (≈ 1150 µM) | 18 | 17 | 16 | 22 | 19 | 16 | 17 | 19 | 21 | 18 | 18 | 20 | 19 | 15 |

More lines, in order of falling MIC (Fusarium solani [1]), values ahead:

| MIC (Fusarium solani [1]) [µg/mL] | MIC (Aspergillus niger [7]) [µg/mL] | MIC (Staphylococcus aureus [10]) [µg/mL] | MIC (Bacillus subtilis [11]) [µg/mL] | MIC (Curvularia lunata [12]) [µg/mL] | Structure (SMILES) | zone of inhibition at 200 µg/disc (Klebsiella pneumoniae [2]) [mm] | zone of inhibition at 200 µg/disc (Proteus vulgaris [3]) [mm] | zone of inhibition at 100 µg/disc (Fusarium solani [4]) [mm] | zone of inhibition at 200 µg/disc (Curvularia lunata [5]) [mm] | zone of inhibition at 200 µg/disc (Bacillus subtilis [6]) [mm] | zone of inhibition at 100 µg/disc (Klebsiella pneumoniae [8]) [mm] | zone of inhibition at 100 µg/disc (Aspergillus niger [9]) [mm] | zone of inhibition at 200 µg/disc (Fusarium solani [13]) [mm] | zone of inhibition at 200 µg/disc (Aspergillus niger [14]) [mm] | zone of inhibition at 100 µg/disc (Bacillus subtilis [15]) [mm] | zone of inhibition at 100 µg/disc (Staphylococcus aureus [16]) [mm] | zone of inhibition at 200 µg/disc (Staphylococcus aureus [17]) [mm] | zone of inhibition at 100 µg/disc (Curvularia lunata [18]) [mm] | zone of inhibition at 100 µg/disc (Proteus vulgaris [19]) [mm] |
| --- | --- | --- | --- | --- | --- | --- | --- | --- | --- | --- | --- | --- | --- | --- | --- | --- | --- | --- | --- |
| 400 (≈ 1140 µM) | 400 (≈ 1140 µM) | 400 (≈ 1140 µM) | 400 (≈ 1140 µM) | 400 (≈ 1140 µM) | O=S(=O)(Cc1nnc(-c2ccccc2)s1)c1ccc(Cl)cc1 | 17 | 19 | 18 | 21 | 23 | 15 | 16 | 21 | 19 | 18 | 20 | 23 | 19 | 16 |
| 400 (≈ 1270 µM) |  | 400 (≈ 1270 µM) |  |  | O=S(=O)(Cc1ccccc1)Cc1nnc(-c2ccccc2)o1 | 18 | 15 | 17 | 22 | 17 | 15 | 16 | 20 | 17 | 14 | 16 | 18 | 18 | 12 |
| 400 (≈ 1140 µM) | 400 (≈ 1140 µM) | 400 (≈ 1140 µM) | 400 (≈ 1140 µM) | 400 (≈ 1140 µM) | O=S(=O)(Cc1nnc(-c2ccccc2Cl)s1)c1ccccc1 | 21 | 19 | 19 | 21 | 18 | 17 | 15 | 22 | 18 | 15 | 20 | 23 | 18 | 16 |
| 400 (≈ 1260 µM) |  | 400 (≈ 1260 µM) | 400 (≈ 1260 µM) | 400 (≈ 1260 µM) | O=S(=O)(Cc1nnc(-c2ccccc2)s1)c1ccccc1 | 18 | 20 | 18 | 19 | 17 | 16 | 15 | 22 | 17 | 15 | 19 | 21 | 16 | 18 |
| 400 (≈ 1270 µM) |  | 400 (≈ 1270 µM) | 400 (≈ 1270 µM) | 400 (≈ 1270 µM) | Nn1c(CS(=O)(=O)c2ccccc2)nnc1-c1ccccc1 | 18 | 18 | 22 | 24 | 17 | 15 | 19 | 25 | 22 | 14 | 16 | 18 | 20 | 16 |
